Values after ≈ are worked out from the molar mass of the structure shown. Active and inactive are the calls of the source. The calls are words filed in the database; no cut-off is given here.
Experiments:
[1] = biological target: T1, D-alanyl-D-alanine carboxypeptidase DacA (Geobacillus stearothermophilus) (UniProt Q05523); test: Inhibition of Bacillus stearothermophilus DD-carboxypeptidase using UDP-N-acetylmuramyl-L-alanyl-meso-diaminopimeloyl-D-alanyl-D-alanine as substrate at 10 to 100 ug/ml
T1 sequence (whole entry): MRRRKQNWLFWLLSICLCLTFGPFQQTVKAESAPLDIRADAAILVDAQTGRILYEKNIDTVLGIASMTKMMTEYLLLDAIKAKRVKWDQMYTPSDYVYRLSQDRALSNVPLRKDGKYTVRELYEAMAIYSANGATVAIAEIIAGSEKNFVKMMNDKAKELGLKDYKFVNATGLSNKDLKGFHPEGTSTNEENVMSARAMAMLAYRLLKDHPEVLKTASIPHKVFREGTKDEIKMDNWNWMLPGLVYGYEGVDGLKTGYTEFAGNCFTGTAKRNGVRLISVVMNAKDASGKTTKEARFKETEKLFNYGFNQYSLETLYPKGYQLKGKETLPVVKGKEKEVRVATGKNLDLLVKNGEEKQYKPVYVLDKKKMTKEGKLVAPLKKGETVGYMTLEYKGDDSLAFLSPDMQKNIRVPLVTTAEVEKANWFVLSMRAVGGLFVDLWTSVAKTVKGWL
Summary of the method: (§1)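 Enzymes tested for release of D-alanine, measured with D-amino acid oxidase. Compounds assayed at 10 and 100 μg/mL. Substrates: Ac2-L-Lys-D-Ala-D-Ala for the Streptomyces R61 enzyme; UDP-N-acetylmuramyl-L-alanyl-meso-diaminopimeloyl-D-alanyl-D-alanine for the B. stearothermophilus and S. typhimurium enzymes.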

[2] = biological target: D-alanyl-D-alanine carboxypeptidase (Streptomyces sp. R61) (UniProt P15555); test: Inhibition of Streptomyces R61 DD-carboxypeptidase using Ac2-L-Lys-D-Ala-D-Ala as substrate at 10 to 100 ug/ml; summary of the method: as §1
[3] = tested on: Salmonella enterica subsp. enterica serovar Typhimurium; test: Inhibition of Salmonella typhimurium DD-carboxypeptidase using UDP-N-acetylmuramyl-L-alanyl-meso-diaminopimeloyl-D-alanyl-D-alanine as substrate at 10 to 100 ug/ml; summary of the method: as §1
Staphylococcus aureus = test: Antibacterial activity against Staphylococcus aureus assessed as inhibition of growth after 18 hrs by broth culture method; type: functional
Summary of the method: (§2)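 Broth dilution in 0.5 mL Sensitivity Test Broth, inoculated with 0.2 mL of a 10^-4 dilution of an 18-h broth culture. MIC read after 18-h incubation as the lowest concentration preventing growth.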

Escherichia coli = test: Antibacterial activity against Escherichia coli assessed as inhibition of growth after 18 hrs by broth culture method; type: functional; summary of the method: as §2

Chain of D-alanyl-D-alanine carboxypeptidase (Streptomyces sp. R61) (P15555 whole entry): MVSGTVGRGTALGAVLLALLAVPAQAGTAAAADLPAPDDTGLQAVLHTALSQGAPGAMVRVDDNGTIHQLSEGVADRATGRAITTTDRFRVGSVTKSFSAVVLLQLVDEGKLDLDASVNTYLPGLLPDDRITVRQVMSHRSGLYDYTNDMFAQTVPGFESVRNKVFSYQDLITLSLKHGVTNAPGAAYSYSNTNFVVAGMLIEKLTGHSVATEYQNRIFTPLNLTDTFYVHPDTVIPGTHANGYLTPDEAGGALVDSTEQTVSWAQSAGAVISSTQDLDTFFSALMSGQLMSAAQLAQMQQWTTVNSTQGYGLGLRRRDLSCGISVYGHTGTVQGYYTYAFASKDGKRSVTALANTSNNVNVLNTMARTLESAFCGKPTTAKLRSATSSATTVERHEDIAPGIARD

SMILES | inhibition [1] | inhibition [2] | inhibition [3] | MIC (Staphylococcus aureus) | MIC (Escherichia coli)
C[C@@H](NC(=O)CBr)C(=O)N[C@H](C)C(=O)OC(C)(C)C | inactive | inactive | inactive | 62 µg/mL (≈ 184 µM) | > 500 µg/mL
C[C@@H](NC(=O)[C@@H](C)NC(=O)[C@H](CCCCN1C(=O)CCC1=O)NC(=O)CI)C(=O)O | inactive | inactive | inactive | 500 µg/mL (≈ 929 µM) | > 500 µg/mL
C[C@@H](NC(=O)[C@H](CCCCN1C(=O)CCC1=O)NC(=O)CI)C(=O)N[C@H](C)C(=O)OC(C)(C)C | inactive | inactive | inactive | > 500 µg/mL | > 500 µg/mL
C[C@@H](NC(=O)CI)C(=O)N[C@H](CCC(=O)OC(C)(C)C)C(=O)OC(C)(C)C | inactive | inactive | inactive | 31 µg/mL (≈ 62.2 µM) | > 500 µg/mL
C[C@@H](NC(=O)[C@H](CCCCNC(=O)CI)NC(=O)OC(C)(C)C)C(=O)N[C@H](C)C(=O)OC(C)(C)C | inactive | inactive | inactive | 125 µg/mL (≈ 204 µM) | > 500 µg/mL
C[C@@H](NC(=O)[C@H](CCCCN1C(=O)c2ccccc2C1=O)NC(=O)CI)C(=O)N[C@H](C)C(=O)OC(C)(C)C | inactive | inactive | inactive | 62 µg/mL (≈ 96.5 µM) | > 500 µg/mL

Source: ChEMBL document CHEMBL3272093, “Antibacterial halogenoacetyl derivatives of amino acids and simple peptides” (1977)
